Results gathered from unrelated publications.
Target: Serine/threonine-protein kinase ULK1 (ULK1, Homo sapiens, UniProt O75385)
Residues used in one study (O75385 1-1050): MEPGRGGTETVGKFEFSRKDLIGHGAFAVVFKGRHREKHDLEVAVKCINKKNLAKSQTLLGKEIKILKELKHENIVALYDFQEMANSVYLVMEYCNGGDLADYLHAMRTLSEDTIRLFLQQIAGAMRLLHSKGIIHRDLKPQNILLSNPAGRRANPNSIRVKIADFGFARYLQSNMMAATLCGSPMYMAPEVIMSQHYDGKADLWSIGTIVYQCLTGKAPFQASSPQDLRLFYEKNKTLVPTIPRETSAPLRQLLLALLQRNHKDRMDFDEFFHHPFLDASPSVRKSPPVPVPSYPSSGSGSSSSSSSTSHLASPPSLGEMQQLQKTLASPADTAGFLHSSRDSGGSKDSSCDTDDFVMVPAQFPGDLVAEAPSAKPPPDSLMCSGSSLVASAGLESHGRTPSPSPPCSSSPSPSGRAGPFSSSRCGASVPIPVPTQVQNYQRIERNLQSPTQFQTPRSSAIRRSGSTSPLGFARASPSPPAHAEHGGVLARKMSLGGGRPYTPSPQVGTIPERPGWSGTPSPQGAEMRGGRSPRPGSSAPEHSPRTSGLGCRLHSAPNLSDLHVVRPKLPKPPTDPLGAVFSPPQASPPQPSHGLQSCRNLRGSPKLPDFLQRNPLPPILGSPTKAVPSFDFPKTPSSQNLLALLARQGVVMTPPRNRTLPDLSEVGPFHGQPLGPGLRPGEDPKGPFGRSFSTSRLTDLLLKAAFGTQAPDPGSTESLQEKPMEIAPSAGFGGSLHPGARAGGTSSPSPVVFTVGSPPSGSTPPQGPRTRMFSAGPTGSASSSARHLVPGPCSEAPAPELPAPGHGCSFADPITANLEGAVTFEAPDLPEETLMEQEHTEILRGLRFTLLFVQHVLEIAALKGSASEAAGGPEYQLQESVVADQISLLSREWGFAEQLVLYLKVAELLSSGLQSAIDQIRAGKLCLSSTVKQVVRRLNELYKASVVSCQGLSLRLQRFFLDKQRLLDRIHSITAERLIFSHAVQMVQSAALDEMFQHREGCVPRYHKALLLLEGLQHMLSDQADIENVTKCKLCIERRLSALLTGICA

Structure (SMILES) | effect on | mode | method | concentration | endpoint | result
O=C(Nc1cnn(-c2csc(C(=O)NC3COC3)c2)c1)Nc1ccccc1Cl | enzyme activity | inhibitor | – | 5 µM | remaining activity | 134%
CS(=O)(=O)N1CCCC(NC(=O)[C@H](CCC2CCCCC2)NC(=O)c2ccc(CNc3ncnc4c3nnn4-c3ccccc3)cc2)C1 (stereo partly shown) | cell-free assay | – | competition with immobilised ligand | 0.1 µM | remaining binding | 100%
O=C1Nc2ccc(Cl)cc2C1=Cc1cc(Cl)c(O)c(Cl)c1 | cell-free assay | – | – | 0.5 µM | remaining signal | 95%
NS(=O)(=O)c1ccc(CNc2nc(Nc3cccc(NC(=O)N4CCCC4)c3)ncc2Br)cc1 | enzyme activity | inhibitor | radiometric | 1 µM | remaining activity | 66%
O=C(NCc1ncc(C(F)(F)F)cc1Cl)c1ccc2c(c1)C1(CCS(=O)(=O)CC1)[C@@H](C1CC1)N2S(=O)(=O)c1ccc(F)cc1 | cell-free assay | – | competition with immobilised ligand | 1 µM | remaining binding | 80%
FC(F)(F)Oc1cccc(-c2cnc3ccc(-c4ccncc4)nn23)c1 | enzyme activity | inhibitor | radiometric | 1 µM | activity vs control | 114%
C[S+]([O-])c1ccc(-c2nc(-c3ccncc3)c(-c3ccc(F)cc3)[nH]2)cc1 (stereo not shown) | cell-free assay | – | – | 0.5 µM | remaining signal | 89.3%
CC(=O)N1CCC(c2ccc(C(=O)NC(=N)N)cc2C(F)(F)F)CC1 | cell-free assay | – | competition with immobilised ligand | 1 µM | remaining binding | 100%
O=C(NCCCNc1nc(Nc2cccc(NC(=O)N3CCCC3)c2)ncc1Br)C1CCC1 | enzyme activity | inhibitor | radiometric | 1 µM | remaining activity | 2%
COc1ccc(Nc2ncc(C(F)(F)F)c(NC3CC3)n2)cc1OC | thermal stability | – | DSF | 10 µM | ΔTm | 9.5 °C
NS(=O)(=O)c1cc(NC(=O)C2(c3ccccc3Cl)CC2)ccc1Oc1cccc(Cl)c1 | cell-free assay | – | competition with immobilised ligand | 1 µM | remaining binding | 89%
CN1CC(Oc2cnc(C#N)cc2-c2ccn3nc(NC(=O)C4CC4)cc3c2)C1 | enzyme activity | inhibitor | – | 1 µM | inhibition | -1%
Cc1nn(CC(F)(F)F)cc1Nc1ncc(Br)c(NCc2ccc(S(N)(=O)=O)cc2)n1 | enzyme activity | inhibitor | radiometric | 1 µM | remaining activity | 77%
CCc1ccccc1C(=O)Nc1n[nH]c2c(C)c(F)c(C3C(C#N)=C(C)N(C)C(C)=C3C#N)cc12 | cell-free assay | – | competition with immobilised ligand | 1 µM | remaining binding | 29%
Cc1ccc(C(=O)NCc2ccsc2)cc1C#Cc1cn(C(C)C)c2ncnc(N)c12 | enzyme activity | inhibitor | – | 1 µM | activity vs control | 101%
c1ccc(CNc2nc(N3CCOc4ccccc43)nc3c2CCCC3)cc1 | target engagement in cells | inhibitor | chemoproteomics | 20 mM | inhibition | -9%
Cc1nn(CC(F)(F)F)cc1Nc1ncc(C2CC2)c(NCCCNC(=O)C2CCC2)n1 | enzyme activity | inhibitor | radiometric | 1 µM | remaining activity | 58%
C[C@@H](c1cccc(C#N)c1)n1cc(Cl)cc(C(N)=O)c1=N | cell-free assay | – | competition with immobilised ligand | 1 µM | remaining binding | 72%
O=C(NCCCNc1nc(Nc2cccc(NC(=O)N3CCCC3)c2)ncc1I)c1cccs1 | enzyme activity | inhibitor | radiometric | 1 µM | remaining activity | 4%
COc1cccc(CNC(=O)c2nc3scc(COCc4ccc(C(=O)O)cc4)c3c(=O)[nH]2)c1 | cell-free assay | – | competition with immobilised ligand | 1 µM | remaining binding | 74%
COc1ccc(COc2ccc(Cc3cnc(N)nc3N)cc2OC)cc1 | cell-free assay | – | – | 0.5 µM | remaining signal | 99.7%
c1cc(CN2CCOCC2)cc(Nc2ncc(C3CC3)c(NCCc3c[nH]cn3)n2)c1 | enzyme activity | inhibitor | radiometric | 1 µM | remaining activity | 24%
